This passage reports Activity and inhibition results from ChEMBL document CHEMBL4354819, “Discovery of Novel Small Molecule Dual Inhibitors Targeting Toll-Like Receptors 7 and 8” (J Med Chem, 2019).

The source made the active and inactive calls. No cut-off for these calls is given here.

In data set [1] the test system is THP-1. Put plainly: Cytotoxicity against human THP1 cells transfected with human TLR7/8 assessed as reduction in cell viability at 100 uM incubated for 16 hrs by WST-1 assay. In kind it is cell-based. Particulars: thp-1, 16 h.
Data set [2] has as its target T1, Toll-like receptor 9 (Homo sapiens) (UniProt Q9NR96).
T1 sequence (whole entry): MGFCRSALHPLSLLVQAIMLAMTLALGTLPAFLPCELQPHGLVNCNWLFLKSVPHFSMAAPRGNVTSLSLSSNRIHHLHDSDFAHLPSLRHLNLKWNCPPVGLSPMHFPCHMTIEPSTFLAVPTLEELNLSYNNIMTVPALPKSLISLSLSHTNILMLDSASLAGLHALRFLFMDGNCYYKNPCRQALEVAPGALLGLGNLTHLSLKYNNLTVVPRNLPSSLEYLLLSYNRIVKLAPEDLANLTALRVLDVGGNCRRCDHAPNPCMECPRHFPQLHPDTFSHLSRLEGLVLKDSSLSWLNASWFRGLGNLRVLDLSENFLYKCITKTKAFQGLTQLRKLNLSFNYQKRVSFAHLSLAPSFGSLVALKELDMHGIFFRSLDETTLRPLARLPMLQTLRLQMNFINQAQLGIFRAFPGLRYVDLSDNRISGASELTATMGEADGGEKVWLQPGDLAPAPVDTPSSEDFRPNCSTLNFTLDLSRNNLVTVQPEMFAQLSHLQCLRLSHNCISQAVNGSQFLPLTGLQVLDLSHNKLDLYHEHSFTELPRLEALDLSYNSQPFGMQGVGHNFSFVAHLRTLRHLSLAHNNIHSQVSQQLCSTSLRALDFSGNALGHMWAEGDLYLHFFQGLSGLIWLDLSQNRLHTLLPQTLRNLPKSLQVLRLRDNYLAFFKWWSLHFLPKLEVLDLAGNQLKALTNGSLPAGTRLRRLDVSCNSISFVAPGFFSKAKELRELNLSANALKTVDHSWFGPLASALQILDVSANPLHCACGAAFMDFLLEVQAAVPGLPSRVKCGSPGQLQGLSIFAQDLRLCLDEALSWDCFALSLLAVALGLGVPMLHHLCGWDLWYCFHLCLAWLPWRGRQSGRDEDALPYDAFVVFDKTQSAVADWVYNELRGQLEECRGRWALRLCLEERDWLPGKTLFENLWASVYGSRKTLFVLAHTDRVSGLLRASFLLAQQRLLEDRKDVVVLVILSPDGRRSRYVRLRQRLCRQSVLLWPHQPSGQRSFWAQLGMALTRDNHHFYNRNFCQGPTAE
Kind of data set: Inhibition of human TLR9 expressed in HEK293 cells assessed as reduction in ODN-2006-induced NFkappaB production at 1.5 uM incubated for 16 hrs by quanti-blue SEAP assay. In kind it is cell-based. In a few lines: (§1)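 Selectivity panel in stably transfected HEK 293-Blue cells, each overexpressing one human TLR with an inducible SEAP reporter. Agonists: Pam3CSK4 (TLR1/2), Pam2CSK4 (TLR2/6), poly(I:C) (TLR3), LPS (TLR4), R848 (TLR7/8), ODN 2006 (TLR9). Cells were exposed to compound for 16 h. Activity = (raw − untreated)/(ligand + solvent − untreated), with ligand + solvent set as 100%.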

In data set [3] the target is T2, Toll-like receptor 7 (Homo sapiens) (UniProt Q9NYK1).
T2 sequence (whole entry): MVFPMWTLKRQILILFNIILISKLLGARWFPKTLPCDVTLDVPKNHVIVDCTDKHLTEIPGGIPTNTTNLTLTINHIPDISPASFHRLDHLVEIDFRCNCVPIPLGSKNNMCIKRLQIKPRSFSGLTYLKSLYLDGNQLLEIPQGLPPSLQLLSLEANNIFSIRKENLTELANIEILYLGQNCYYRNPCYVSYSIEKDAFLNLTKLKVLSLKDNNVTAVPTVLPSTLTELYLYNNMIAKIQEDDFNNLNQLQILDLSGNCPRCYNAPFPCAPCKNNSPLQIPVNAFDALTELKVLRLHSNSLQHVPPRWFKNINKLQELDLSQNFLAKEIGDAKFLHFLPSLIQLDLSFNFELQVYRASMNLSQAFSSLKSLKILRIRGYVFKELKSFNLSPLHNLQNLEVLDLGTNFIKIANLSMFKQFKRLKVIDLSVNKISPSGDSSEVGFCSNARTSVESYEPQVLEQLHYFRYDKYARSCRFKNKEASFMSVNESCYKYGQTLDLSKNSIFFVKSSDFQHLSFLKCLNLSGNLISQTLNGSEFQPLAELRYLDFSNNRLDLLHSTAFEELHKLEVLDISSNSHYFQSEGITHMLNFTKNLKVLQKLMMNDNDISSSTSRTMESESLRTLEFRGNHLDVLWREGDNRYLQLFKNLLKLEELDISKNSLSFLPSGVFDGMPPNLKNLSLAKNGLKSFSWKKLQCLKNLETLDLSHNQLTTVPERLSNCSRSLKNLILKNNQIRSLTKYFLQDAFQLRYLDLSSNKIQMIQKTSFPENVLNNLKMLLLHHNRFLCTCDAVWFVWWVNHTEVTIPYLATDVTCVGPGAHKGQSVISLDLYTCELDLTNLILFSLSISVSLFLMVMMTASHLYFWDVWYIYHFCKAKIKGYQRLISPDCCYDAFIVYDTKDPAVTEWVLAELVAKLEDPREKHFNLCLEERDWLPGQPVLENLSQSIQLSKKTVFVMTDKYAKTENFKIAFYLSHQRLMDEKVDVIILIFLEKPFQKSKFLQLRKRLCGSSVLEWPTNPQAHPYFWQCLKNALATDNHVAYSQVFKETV
Kind of data set: Inhibition of human TLR7 expressed in HEK293 cells assessed as reduction in resiquimod-induced NFkappaB production at 5 to 20 uM incubated for 16 hrs by quanti-blue SEAP assay. In kind it is cell-based. In outline: as §1

Data set [4] concerns THP-1. Kind of data set: Inhibition of IFN mediated immune response in human THP1 cells assessed as inhibition of G3-YSD-induced cGAS signalling pathway at 5 to 20 uM incubated for 16 hrs by luciferase assay. In kind it is functional, cell-based. In a few lines: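 THP1-Dual monocytes carrying Lucia luciferase and SEAP reporters were stimulated with 3p-hpRNA (RIG-I agonist) or Y-form dsDNA G3-YSD (cGAS agonist), with or without compound. Secreted Lucia luciferase luminescence was measured as the type I IFN read-out. Mean ± s.d., n = 3 independent experiments.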

Turning to `O=[N+]([O-])c1c(I)cccc1Oc1ccc(-c2nnco2)cc1`, the Activity result in data set [1] was “Toxic”.

For the compound `O=C(Nc1ccc(Oc2cc(C(F)(F)F)cc(C(F)(F)F)c2)cc1)c1c(F)cccc1Cl`, in data set [2], the inhibition entry is “inactive”.

Consider `O=C(Nc1ccc(Oc2cncc(C(F)(F)F)c2)cc1)c1c(F)cccc1Cl`, for which the inhibition entry in data set [3] and in data set [4] was “Active” throughout.
